Test results: article PMC6032914 (Clinical Pharmacology in Drug Development, 2018)
Read-outs that look alike come from different tables or passages of the source.

How the values were obtained:
[1] = tested on: c‐Met‐positive advanced NSCLC; details: in combination with erlotinib; cited from earlier work
[2] = cited from earlier work
NSCLC xenografts = details: cited from earlier work
[3] = Ficlatuzumab serum pharmacokinetics; type: in vivo, human
Safety and tolerability = type: in vivo, human; details: every 2 weeks, plus gefitinib 250 mg/day
serum HGF = assay: Serum HGF pharmacodynamic marker; type: in vivo, human; details: total serum HGF after ficlatuzumab administration
Procedure, shortened: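 Peripheral blood for serum total HGF was drawn before treatment and 3 h postinfusion on day 1, predose on days 2, 3, 8 and 22–28, predose and 2 h postinfusion on day 15 of cycle 1, and predose on cycle 3 day 1.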

[4] = tested on: phospho‐c‐Met and phospho‐Akt; details: NSCLC tumor lysates, alone or in combination; cited from earlier work
[5] = Ficlatuzumab antidrug antibody; type: in vivo, human
HGF = details: affinity of ficlatuzumab to HGF; cited from earlier work
[6] = Gefitinib pharmacokinetics; type: in vivo; details: human, plasma, oral, Tmax (h), mean (SD), gefitinib 250 mg daily with ficlatuzumab 20 mg/kg
[7] = 15 patients receiving monotherapy 20 mg/kg
[8] = ficlatuzumab 10 mg/kg, Cycle 1, day 1, n = 3
[9] = ficlatuzumab 20 mg/kg, Cycle 1, day 1, n = 12
[10] = ficlatuzumab 20 mg/kg, Cycle 4, day 1, n = 6

onartuzumab: c‐Met‐targeted monovalent monoclonal antibody, tested in combination with erlotinib
outcome of the phase 3 study [1]: lack of efficacy

Ficlatuzumab: humanized IgG1κ inhibitory monoclonal antibody that binds to HGF and prevents the ligand from activating the c‐Met receptor
TEAE fatigue [2, 7]: 5 patients
TEAE hypokalemia [2, 7]: 4 patients
TEAE nausea [2, 7]: 4 patients
TEAE peripheral edema [2, 7]: 8 patients
TEAE vomiting [2, 7]: 5 patients
tolerability of the highest administered dose ([2]; ficlatuzumab 20 mg/kg): well tolerated without any dose‐limiting toxicities
grade 3/4 TEAE hypokalemia ([2]; ficlatuzumab monotherapy): 4 patients
recommended phase 2 dose (RP2D) of ficlatuzumab ([2]; intravenous every 2 weeks, with oral erlotinib 150 mg/day): 20 mg/kg
tumor growth (NSCLC xenografts): inhibits tumor growth
mean trough level of ficlatuzumab ([3]; beginning of cycle 4, 20 mg/kg cohort, n = 8): 413.1 µg/mL
Ficlatuzumab drug exposure (Cmax and AUC0–last) versus dose ([3]; cycle 1, 10 and 20 mg/kg): approximately proportional to dose
AUC0–last (mg·h/mL), mean (SD) [3, 8]: 39.2 (4.5) mg·h/mL
Cmax (μg/mL), mean (SD) [3, 8]: 229 (8.9) μg/mL
t1/2 (Days), mean (SD) [3, 8]: 15.2 (4.7) Days
AUC0–last (mg·h/mL), mean (SD) [3, 9]: 81.3 (16.5) mg·h/mL
Cmax (μg/mL), mean (SD) [3, 9]: 544 (141) μg/mL
t1/2 (Days), mean (SD) [3, 9]: 11.3 (3.2) Days
AUC0–last (mg·h/mL), mean (SD) [3, 10]: 212 (47.3) mg·h/mL
Cmax (μg/mL), mean (SD) [3, 10]: 1070 (220) μg/mL
mean half‐life ([3]; first dose in cycle 1, dose not stated): approximately 15 days
recommended phase 2 dose (RP2D) of ficlatuzumab (Safety and tolerability): 20 mg/kg
highest HGF level observed (serum HGF): ≈ 14 ng/mL
phospho‐c‐Met and phospho‐Akt levels [4]: decreased
ADA result of postficlatuzumab samples ([5]; 41 samples from 14 patients): negative
immunogenicity ([5]; any patients during the observation period): not immunogenic
Kd (HGF): 3 pM

COc1cc2ncnc(Nc3ccc(F)c(Cl)c3)c2cc1OCCCN1CCOCC1 [Gefitinib, gefitinib]
Tmax ([6]; Cycle 1, day 1, n = 12): 5.4 h
Tmax ([6]; Cycle 4, day 1, n = 6): 9.9 h
